According to ChEMBL document CHEMBL4304771, “Design, synthesis and biological activity of N-(2-phenoxy)ethyl imidazo[1,2-a]pyridine-3-carboxamides as new antitubercular agents” (Eur J Med Chem, 2019):
Converted amounts (≈) assume the structure as drawn.

Key:
[1] = tested on: Mycobacterium tuberculosis; assay: Antitubercular activity against Mycobacterium tuberculosis H37Rv ATCC 27294 assessed as parasite growth inhibition measured after 7 days incubation by microplate alamar blue assay; type: functional; conditions: H37Rv ATCC 27294, 168 h
Procedure, shortened: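 Strains grown to late log phase in 7H9 with 0.2% glycerol, 0.05% Tween 80 and 10% ADC. Cells washed, resuspended in PBS, filtered (8 µm) and frozen at -80 °C. Two-fold compound dilutions, 2 × 10⁵ CFU per well, 37 °C for 7 days. Tween 80 and Alamar blue then added for 16-24 h; fluorescence read at ex 530/em 590 nm. MIC = lowest concentration giving ≥90% fluorescence reduction versus mean of bacterium-only controls.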

[2] = Acute toxicity in ICR mouse assessed as animal survival at 500 mg/kg, po administered as single dose measured for 7 days; type: organism-based; conditions: in vivo
Procedure, shortened: (§1)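 Female ICR mice, 18-22 g, five per group, randomly assigned, fasted overnight. Single oral dose of 500 mg/kg suspended in 5% CMC; controls got 5% CMC alone (0.5 mL). Watched continuously for 4 h, then hourly to 24 h, then every 8 h for 7 days for deaths or changes. Read-out was survivors/total.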

[3] = Half-life in ICR mouse at 50 mg/kg, po administered as single dose measured for 24 hrs by HPLC analysis; type: ADME, organism-based; conditions: in vivo
Procedure, shortened: (§2)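 Female SPF ICR mice (18–22 g), fasted overnight, 3 per group, got a single oral 50 mg/kg dose as a suspension in 0.5% CMC. Jugular blood was drawn at 0.25, 0.5, 1, 2, 4, 6, 8 and 24 h, and serum was stored at −20 °C. Proteins were precipitated with acetonitrile, and extracts were dried, redissolved in acetonitrile and run by HPLC. Parameters came directly from the concentration–time data.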

[4] = Tmax in ICR mouse at 50 mg/kg, po administered as single dose measured for 24 hrs by HPLC analysis; type: ADME, organism-based; conditions: in vivo; procedure, shortened: as §2
[5] = Cmax in ICR mouse at 50 mg/kg, po administered as single dose measured for 24 hrs by HPLC analysis; type: ADME, organism-based; design: dose 50 mg/kg, route oral; conditions: in vivo; procedure, shortened: as §2
[6] = AUC (0 to infinity) in ICR mouse at 50 mg/kg, po administered as single dose measured for 24 hrs by HPLC analysis; type: ADME, organism-based; design: dose 50 mg/kg, route oral, time infinity; conditions: in vivo; procedure, shortened: as §2
[7] = Mean residence time in ICR mouse at 50 mg/kg, po administered as single dose measured for 24 hrs by HPLC analysis; type: ADME, organism-based; conditions: in vivo; procedure, shortened: as §2
[8] = Half-life in human hepatocytes; type: ADME, cell-based, Hepatocyte
[9] = Acute toxicity in ICR mouse assessed as decrease in animal survival at 500 mg/kg, po administered as single dose measured for 7 days; type: organism-based; conditions: in vivo, 168 h; procedure, shortened: as §1

| SMILES | MIC [1] [µg/mL] | further results |
| --- | --- | --- |
| CCc1nc2ccc(C)cn2c1C(=O)NCCOc1ccc(N2CC3CCCCC3C2)cc1 (configuration not stated) | 0.0625 (≈ 0.14 µM) | survival at 168 h [2]: 0% |
| CCc1nc2ccc(Cl)cn2c1C(=O)NCCOc1ccc(N(C)C)cc1 | 0.0625 (≈ 0.162 µM) | survival at 168 h [2]: 100%; half-life [3]: 162 min; Tmax [4]: 15 min; Cmax [5]: 2120 ng/mL; AUC(0-inf) [6]: 3340 ng·h/mL; MRT [7]: 98.4 min |
| Cc1nc2ccc(F)cn2c1C(=O)NCCOc1ccc(Br)cc1 | 1.21 (≈ 3.08 µM) |  |
| Cc1ccn2c(C(=O)NCCOc3ccc(Br)cc3)c(C)nc2c1 | 0.463 (≈ 1.19 µM) |  |
| CCc1nc2ccc(C)cn2c1C(=O)NCCOc1ccc(N2CCN(C)CC2)cc1 | 4 (≈ 9.49 µM) |  |
| COc1ccc(OCCNC(=O)c2c(C3CC3)nc3ccc(C)cn23)cc1 | 0.027 (≈ 0.0739 µM) | half-life [8]: 7.8 min |
| CCc1nc2cc(Cl)ccn2c1C(=O)NCCOc1ccc(Br)cc1 | 6.35 (≈ 15 µM) |  |
| Cc1nc2ccc(F)cn2c1C(=O)NCCOc1ccc(Cl)cc1 | 3.84 (≈ 11 µM) |  |
| COc1ccc2nc(C)c(C(=O)NCCOc3ccc(N4CCC(C(F)(F)F)CC4)cc3)n2c1 | 0.0625 (≈ 0.131 µM) | survival at 168 h [2]: 100%; half-life [3]: 55 min; Tmax [4]: 19.8 min; Cmax [5]: 638 ng/mL; AUC(0-inf) [6]: 754 ng·h/mL; MRT [7]: 64.2 min |
| Cc1nc2ccc(Br)cn2c1C(=O)NCCOc1ccc(Br)cc1 | 0.358 (≈ 0.79 µM) |  |
| CCCc1nc2ccc(F)cn2c1C(=O)NCCOc1ccc(Br)cc1 | 2.68 (≈ 6.38 µM) |  |
| O=c1nc(N2CCN(CC3CCCCC3)CC2)sc2c([N+](=O)[O-])cc(C(F)(F)F)cc12 [MACOZINONE] | 0.0625 (≈ 0.137 µM) |  |
| NNC(=O)c1ccncc1 [ISONIAZID] | 0.049 (≈ 0.357 µM) |  |
| CCc1nc2ccc(Br)cn2c1C(=O)NCCOc1ccc(N2CCN(C)CC2)cc1 | 1 (≈ 2.06 µM) |  |
| COc1ccc2nc(C)c(C(=O)NCCOc3ccc(Br)cc3)n2c1 | 0.028 (≈ 0.0693 µM) | half-life [8]: 54.2 min |
| O=C(NCCOc1ccc(Br)cc1)c1c(C2CC2)nc2ccc(F)cn12 | 0.928 (≈ 2.22 µM) |  |
| CCCc1nc2ccc(Cl)cn2c1C(=O)NCCOc1ccc(Cl)cc1 | 0.631 (≈ 1.61 µM) |  |
| CCc1nc2ccc(Cl)cn2c1C(=O)NCCOc1ccc(OC)cc1 | 0.056 (≈ 0.15 µM) |  |
| CCc1nc2ccc(Cl)cn2c1C(=O)NCCOc1ccc(N2CCN(c3ccc(F)cc3)CC2)cc1 | 0.0625 (≈ 0.12 µM) | survival at 168 h [2]: 100%; half-life [3]: 265 min; Tmax [4]: 80 min; Cmax [5]: 3330 ng/mL; AUC(0-inf) [6]: 11100 ng·h/mL; MRT [7]: 214 min |
| Cc1nc2c(Cl)cccn2c1C(=O)NCCOc1ccc(Br)cc1 | 0.505 (≈ 1.24 µM) |  |
| CCCc1nc2ccc(Cl)cn2c1C(=O)NCCOc1ccc(Br)cc1 | 0.054 (≈ 0.124 µM) |  |
| CCc1nc2ccc(Br)cn2c1C(=O)NCCOc1ccc(Br)cc1 | 0.025 (≈ 0.0535 µM) | half-life [8]: 15.8 min |
| Cc1ccc2nc(C)c(C(=O)NCCOc3ccc(Br)cc3)n2c1 | 0.031 to 0.125 (≈ 0.0798 to 0.322 µM) | half-life [8]: 6.5 min |
| Cc1nc2c(C)cccn2c1C(=O)NCCOc1ccc(Br)cc1 | 13.9 (≈ 35.9 µM) |  |
| O=C(NCCOc1ccc(Cl)cc1)c1c(C2CC2)nc2cc(Cl)ccn12 | 32 (≈ 82 µM) |  |
| CCc1nc2ccc(Br)cn2c1C(=O)NCCOc1ccc(N2CCC(C(F)(F)F)CC2)cc1 | 0.0625 (≈ 0.116 µM) | survival at 168 h [2]: 100%; half-life [3]: 283 min; Tmax [4]: 45 min; Cmax [5]: 5080 ng/mL; AUC(0-inf) [6]: 7120 ng·h/mL; MRT [7]: 113 min |

| SMILES | MIC [1] [µg/mL] | further results |
| --- | --- | --- |
| CCc1nc2ccc(Cl)cn2c1C(=O)NCc1ccc(N2CCC(c3ccc(OC(F)(F)F)cc3)CC2)cc1 [TELACEBEC] | 0.0625 (≈ 0.112 µM) |  |
| COc1ccc2nc(C)c(C(=O)NCCOc3ccc(N4CC5CCCCC5C4)cc3)n2c1 (configuration not stated) | 0.0625 (≈ 0.139 µM) | Activity [9]: Toxic |
| CCc1nc2ccc(C)cn2c1C(=O)NCCOc1ccc(OC)cc1 | 0.023 (≈ 0.0651 µM) | half-life [8]: 19.5 min |
| Cc1nc2cc(Cl)ccn2c1C(=O)NCCOc1ccc(Br)cc1 | 2.68 (≈ 6.56 µM) |  |
| CCc1nc2cc(Cl)ccn2c1C(=O)NCCOc1ccc(Cl)cc1 | 5.86 (≈ 15.5 µM) |  |
| Cc1nc2ccc(Cl)cn2c1C(=O)NCCOc1ccc(Br)cc1 | 0.488 (≈ 1.19 µM) |  |
| CCc1nc2ccc(Cl)cn2c1C(=O)NCCOc1ccc(Cl)cc1 | 0.029 (≈ 0.0767 µM) | half-life [8]: 12.9 min |
| Cc1ccc2nc(C3CC3)c(C(=O)NCCOc3ccc(Br)cc3)n2c1 | 0.052 (≈ 0.126 µM) |  |
| CCc1nc2c(Cl)cccn2c1C(=O)NCCOc1ccc(Br)cc1 | 17.5 (≈ 41.4 µM) |  |
| Cc1ccc2nc(C)c(C(=O)NCCOc3ccncc3)n2c1 | > 32 |  |
| COc1ccc2nc(C)c(C(=O)NCCOc3ccc(N4CCN(C)CC4)cc3)n2c1 | 0.5 (≈ 1.18 µM) |  |
| Cc1ccn2c(C(=O)NCCOc3ccc(Br)cc3)c(C3CC3)nc2c1 | 5 (≈ 12.1 µM) |  |
| CCc1nc2ccc(C)cn2c1C(=O)NCCOc1ccc(Br)cc1 | 0.275 (≈ 0.684 µM) |  |
| O=C(NCCOc1ccc(Br)cc1)c1c(C2CC2)nc2ccc(Cl)cn12 | 0.098 (≈ 0.225 µM) |  |
| CCc1nc2ccc(Cl)cn2c1C(=O)NCCOc1ccncc1 | > 32 |  |
| CCCc1nc2ccc(F)cn2c1C(=O)NCCOc1ccc(Cl)cc1 | 1.14 (≈ 3.04 µM) |  |
| Cc1nc2cccc(Cl)n2c1C(=O)NCCOc1ccc(Br)cc1 | 2.52 (≈ 6.18 µM) |  |
| CO[C@H]1/C=C/O[C@@]2(C)Oc3c(C)c(O)c4c(O)c(c(/C=N/N5CCN(C)CC5)c(O)c4c3C2=O)NC(=O)/C(C)=C\C=C\[C@H](C)[C@H](O)[C@@H](C)[C@@H](O)[C@@H](C)[C@H](OC(C)=O)[C@@H]1C [RIFAMPIN] | 0.05 (≈ 0.0608 µM) |  |
| CCc1nc2ccc(Br)cn2c1C(=O)NCCOc1ccc(N2CC3CCCCC3C2)cc1 (configuration not stated) | 0.0625 (≈ 0.122 µM) | Activity [9]: Toxic |
| CCCc1nc2ccc(C)cn2c1C(=O)NCCOc1ccc(Br)cc1 | 0.415 (≈ 0.997 µM) |  |
| CCc1nc2ccc(F)cn2c1C(=O)NCCOc1ccc(Br)cc1 | 0.202 (≈ 0.497 µM) |  |
| O=C(NCCOc1ccc(Br)cc1)c1c(C2CC2)nc2cc(Cl)ccn12 | 32 (≈ 73.6 µM) |  |
| CCc1nc2ccc(Cl)cn2c1C(=O)NCCOc1ccc(Br)cc1 | 0.023 (≈ 0.0544 µM) | half-life [8]: 35.2 min |
| Cc1nc2ccc([N+](=O)[O-])cn2c1C(=O)NCCOc1ccc(Br)cc1 | 1.28 (≈ 3.05 µM) |  |
| CCc1nc2ccc(Br)cn2c1C(=O)NCCOc1ccc(N2CCCCC2)cc1 | 0.0625 (≈ 0.133 µM) | survival at 168 h [2]: 100%; half-life [3]: 251 min; Tmax [4]: 15 min; Cmax [5]: 983 ng/mL; AUC(0-inf) [6]: 818 ng·h/mL; MRT [7]: 169 min |
| CCCc1nc2ccc(C)cn2c1C(=O)NCCOc1ccc(Cl)cc1 | 0.631 (≈ 1.7 µM) |  |
